Consider three compounds from ChEMBL document CHEMBL5214934, “A simplified analog of debromoaplysiatoxin lacking the B-ring of spiroketal moiety retains protein kinase C-binding and antiproliferative activities” (Bioorg Med Chem, 2022).

Active and inactive are the calls of the source. No cut-off for these calls is given here.

The species entered for one experiment is Homo sapiens. Kind of experiment: Ratio Ki for inhibition of [3H]-PDBu binding to PKCalpha C1A domain (unknown origin) to Ki for inhibition of [3H]-PDBu binding to PKCdelta C1B domain (unknown origin).
A further experiment has as its system St-4. Kind of experiment: Antiproliferative activity against human St-4 cells after 48 hrs by SRB assay. It is filed as functional. Conditions: St-4, read-out: pGI50 (converted). Summed up: (§1)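 Part of a 39-line human cancer cell panel. Cells plated in RPMI 1640 with 5% FBS and left to attach overnight, then exposed to compound at 10^-8 to 10^-4 M for 48 h. Growth measured by sulforhodamine B staining, absorbance at 525 nm, with a time-0 reading. % growth calculated against control from duplicate points. GI50 is the concentration giving 50% growth inhibition versus untreated control.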

The next experiment deals with NCI-H460. Kind of experiment: Antiproliferative activity against human NCI-H460 cells after 48 hrs by SRB assay. It is filed as functional. Summed up:
as §1

In the next experiment the test system is A549. Put plainly: Antiproliferative activity against human A549 cells after 48 hrs by SRB assay. The experiment is classed as functional. To be noted: A549, read-out: pGI50 (converted). Summed up: as §1
The nature of experiment [1]: Antiproliferative activity against human HBC4 cells after 48 hrs by SRB assay. The experiment is classed as functional. To be noted: HBC4, read-out: pGI50 (converted). Summed up:
as §1

The test system of the next experiment is MDA-MB-231. Kind of experiment: Antiproliferative activity against human MDA-MB-231 cells after 48 hrs by SRB assay. It is filed as functional. Conditions: MDA-MB-231, read-out: pGI50 (converted). Summed up: as §1
In a further experiment the test system is OVCAR-5. Put plainly: Antiproliferative activity against human OVCAR-5 cells after 48 hrs by SRB assay. It is filed as functional. Conditions: OVCAR-5, read-out: pGI50 (converted). Summed up:
as §1

The subject of another experiment is SF-295. Kind of experiment: Antiproliferative activity against human SF-295 cells after 48 hrs by SRB assay. The experiment is classed as functional. Conditions: SF-295, read-out: pGI50 (converted). Summed up: as §1
The target of experiment [2] is Protein kinase C delta type (Homo sapiens, UniProt Q05655). Kind of experiment: Inhibition of [3H]-PDBu binding to PKCdelta C1B domain (unknown origin) by competitive binding assay. Summed up:
(§2)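 Synthetic PKCα-C1A (40 nM) or PKCδ-C1B (13.8 nM) peptide in 50 mM Tris-maleate (pH 7.4 at 4 °C). Mixture contained 20 nM [3H]PDBu (13.92 Ci/mmol), 50 µg/mL dioleoylphosphatidylserine, 3 mg/mL bovine γ-globulin and graded ligand. IC50 by logit analysis; Ki by Goldstein–Barrett equation from IC50 and [3H]PDBu Kd. Two independent experiments, triplicates each; log-scale mean with 95% CI.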

The next experiment has as its system DMS-273. Kind of experiment: Antiproliferative activity against human DMS-273 cells after 48 hrs by SRB assay. The experiment is classed as functional. To be noted: DMS-273, read-out: pGI50 (converted). Summed up:
as §1

The subject of a further experiment is MKN-45. Kind of experiment: Antiproliferative activity against human MKN-45 cells after 48 hrs by SRB assay. The experiment is classed as functional. Summed up: as §1
In experiment [3] the target is Protein kinase C alpha type (Homo sapiens, UniProt P17252). Put plainly: Inhibition of [3H]-PDBu binding to PKCalpha C1A domain (unknown origin) by competitive binding assay. Summed up: as §2
For the next experiment, the system named is HCC 2998. Put plainly: Antiproliferative activity against human HCC 2998 cells after 48 hrs by SRB assay. The experiment is classed as functional. Conditions: HCC 2998, read-out: pGI50 (converted). Summed up: as §1

Protein kinase C delta type, sequence (Q05655 whole entry, the tested form may be a part): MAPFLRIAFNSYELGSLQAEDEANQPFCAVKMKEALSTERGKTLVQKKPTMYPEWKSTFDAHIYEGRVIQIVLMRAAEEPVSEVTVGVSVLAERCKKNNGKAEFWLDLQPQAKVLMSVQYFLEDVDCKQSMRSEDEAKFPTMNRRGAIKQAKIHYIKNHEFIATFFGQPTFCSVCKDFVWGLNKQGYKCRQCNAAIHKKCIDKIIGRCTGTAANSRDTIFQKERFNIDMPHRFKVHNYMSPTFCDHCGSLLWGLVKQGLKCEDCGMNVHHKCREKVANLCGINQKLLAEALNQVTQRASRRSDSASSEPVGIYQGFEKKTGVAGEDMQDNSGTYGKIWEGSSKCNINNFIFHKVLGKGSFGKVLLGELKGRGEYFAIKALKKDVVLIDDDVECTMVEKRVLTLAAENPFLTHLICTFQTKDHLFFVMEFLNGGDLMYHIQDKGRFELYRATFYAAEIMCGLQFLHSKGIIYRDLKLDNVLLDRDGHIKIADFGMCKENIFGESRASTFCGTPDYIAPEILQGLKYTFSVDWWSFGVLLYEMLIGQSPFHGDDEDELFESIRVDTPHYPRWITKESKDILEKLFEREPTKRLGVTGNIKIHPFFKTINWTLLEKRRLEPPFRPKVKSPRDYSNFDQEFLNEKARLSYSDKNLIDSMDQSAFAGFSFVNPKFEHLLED

In the case of `CC1(C)CC[C@@H]2CC(=O)O[C@@H](CO)CC(=O)O[C@H](CCCCCCc3ccccc3)C[C@@H]1O2`, the Ratio Ki in the experiment listed under Homo sapiens worked out at 5.2. Also, the GI50 was below 10 µM in the experiment on St-4; below 10 µM in the experiment with NCI-H460 (NCI-H460, read-out: pGI50 (converted)); below 10 µM in the experiment with A549; below 10 µM in experiment [1]; below 10 µM in the experiment on MDA-MB-231; below 10 µM with OVCAR-5. Moreover, the GI50 is below 10 µM in the experiment on SF-295; below 10 µM with DMS-273; below 10 µM in the experiment on MKN-45 (MKN-45, read-out: pGI50 (converted)); below 10 µM in the experiment with HCC 2998. Besides, the Ki in experiment [2] amounted to 0.017 µM; in experiment [3], 0.088 µM.
As to `CC1(C)CC[C@@H]2CC(=O)O[C@@H](CO)CC(=O)O[C@@H]3C[C@@H](CCCCc4ccccc4)O[C@@]1(C3)O2`, the Ratio Ki in the experiment filed under Homo sapiens came to 12.
`CC(C)[C@@]12C[C@@H](C[C@@H](CCCCc3ccccc3)O1)OC(=O)C[C@H](CO)OC(=O)CCO2`: the Ratio Ki in the experiment filed under Homo sapiens was 0.8. Further, the result in the experiment with NCI-H460 and in the experiment on MKN-45 was Active. In addition, the values for the Ki in [2] and in [3] were 0.13 µM and 0.1 µM, respectively.
